# Source: PubChem
# Rows were chosen to be rich in hits. Some 1.8% of all compounds tested hit in one or more screens of this group.
# STEP block: STEP (human) phosphatase inhibition; P54829; recombinant STEP, OMFP fluorogenic substrate, fluorescence; inhibition, % at 20 µM; actives 0.25% (n = 360,000); AID 588621;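 active = inhibition at 20 µM, scaled per plate between control wells, above about 37%, limit read from the data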;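 also: 0% = DMSO with enzyme and substrate and 100% = substrate only without enzyme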
# Target sequence (P54829 whole entry, looked up): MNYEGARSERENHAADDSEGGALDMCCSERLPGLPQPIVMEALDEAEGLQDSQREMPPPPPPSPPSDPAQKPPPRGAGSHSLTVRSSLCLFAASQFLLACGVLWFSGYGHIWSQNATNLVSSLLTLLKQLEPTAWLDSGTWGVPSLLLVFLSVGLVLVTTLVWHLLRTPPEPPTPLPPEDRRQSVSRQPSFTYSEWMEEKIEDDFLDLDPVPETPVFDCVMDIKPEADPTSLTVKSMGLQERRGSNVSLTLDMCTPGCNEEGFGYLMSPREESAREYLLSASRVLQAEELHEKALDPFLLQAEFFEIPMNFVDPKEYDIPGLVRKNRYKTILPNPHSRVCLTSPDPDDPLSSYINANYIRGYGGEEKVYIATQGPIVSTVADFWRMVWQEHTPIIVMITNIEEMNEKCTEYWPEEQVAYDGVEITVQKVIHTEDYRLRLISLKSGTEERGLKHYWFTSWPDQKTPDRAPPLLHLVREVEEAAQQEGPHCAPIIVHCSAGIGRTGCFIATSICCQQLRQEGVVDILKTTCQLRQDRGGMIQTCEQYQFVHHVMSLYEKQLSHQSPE
#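 Assay system: isolated STEP enzyme. Buffer or medium: pH 6.0 Bis-Tris with DTT and Tween 20. Also added: fluorogenic phosphatase substrate OMFP at 25 µM final. Dosing: 20 µM, 1% DMSO. Timing: 20 min reaction, room temperature, in the dark. Measured by: fluorescence intensity, excitation 480 nm, emission 540 nm. Evaluation: normalized % inhibition.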
# LMPTP block: LMPTP (human) inhibition | actives 0.22% (n = 360,000) | inhibition, % at 20 µM | P24666 | recombinant LMPTP-A, OMFP fluorogenic substrate, fluorescence intensity | AID 651560;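 active = compounds that cut the enzyme signal by at least half of the control window in the single-dose screen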;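 also: plate controls were DMSO wells with enzyme plus substrate for no effect and substrate without enzyme for full effect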
#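 Material: LMPTP-A; amount: 0.625 nM enzyme; doses: single 20 µM dose; times: reaction 50 min, room temperature, dark; technique: fluorescence intensity of OMFP turnover product; benchmarks: no-enzyme and uninhibited controls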
# SUMO1-SIM PPI: modulators of human SUMO1-mediated protein-protein interactions | SUMO1 binding to a labelled peptide, TR-FRET, 1 h | inhibition, % at 20 µM | actives 0.33% (n = 360,000) | P63165; in the data active = inhibition above about 37%
# Scp-1 inhibitor: blocks human Scp-1 phosphatase activity; actives 0.88% (n = 340,000); inhibition, % at 20 µM; Recombinant Scp1, phosphopeptide, malachite green phosphate absorbance;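 active = inhibition above about 50% at 20 µM, limit read from the data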;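 also: plate controls were DMSO wells with enzyme for no effect and wells lacking enzyme for full effect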
#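 Incubation: 45 min enzyme reaction at room temperature / System: truncated SCP-1 phosphatase (76-261aa) / Reagent: Phospho 17-mer peptide substrate / Buffer or medium: Acidic Tris acetate buffer with magnesium and detergent / Signal: absorbance at 630 nm / Doses: one concentration, 20 µM, with 1.0% DMSO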
# DNMT1 inh: blocks human DNA methyltransferase DNMT1 | actives 0.83% (n = 360,000) | P26358 | AID 588458 | DNMT1 molecular beacon, Hinp1I cleavage, fluorescence | inhibition (reported as % activation of signal), % at 10 µM; in the data active = inhibition above about 50%
# HKDC1 inh: inhibitors of human hexokinase HKDC1; Q2TB90; actives 0.16% (n = 340,000); inhibition, % at 20 µM; recombinant HKDC1, G6PDH/diaphorase resazurin coupled fluorescence;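 active = inhibition above about 35% when tested at 20 µM, limit read from the data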;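 also: plate controls were DMSO wells with enzyme for no effect and DMSO wells lacking enzyme for full effect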
#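 Incubation: 90 min at room temperature in dark / Material: recombinant HKDC1 (HK5) hexokinase enzyme, produced in-house / Quantity: enzyme 5 µg/mL final / Compound: one dose of 20 µM, 1% DMSO / Reagent: glucose and ATP substrates / Buffer or medium: Tris pH 8.0 buffer with MgCl2, Tween-20, BSA, BME / Technique: resorufin fluorescence at 613 nm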
# DNMT1 inh conf: confirmation of human DNMT1 inhibitors. shares compounds with DNMT1 inh. DNMT1 molecular beacon HinP1I cleavage, fluorescence. inhibition, % at 10 µM. actives 8% (n = 2,300). AID 602385;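 active = average inhibition of at least 30% in the single-concentration confirmation test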
# Beacon interf: counter-screen for DNMT1 inhibitors: spectral interference. shares compounds with DNMT1 inh. DNMT1 molecular beacon spectral interference counterscreen, fluorescence 485/520. activation (fluorescence interference), % at 10 µM. actives 1% (n = 2,300);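 active = activation of at least 30% at 10 µM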;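 also: DNMT1 catalytic domain with a HinP1I cleavage step and a FAM/dabcyl DNA beacon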
# * = called active by the depositor; / = no result shown.
SMILES,STEP block,LMPTP block,SUMO1-SIM PPI,Scp-1 inhibitor,DNMT1 inh,HKDC1 inh,DNMT1 inh conf,Beacon interf
O=C(Nc1ccc(-c2nc3ncccc3o2)cc1)c1ccc([N+](=O)[O-])o1,5.4,4.4,-17.1,-1.8,50.2*,-3.2,-1.8,-1.1
COc1ccc2c3c(cccc13)C(=O)CC2,-91.6,22.8,-48.2,-12.1,127.5*,11.9,22.8,36.9*
CC(C)Cn1c(N)c(C(=O)COC(=O)c2cc(-c3ccco3)nc3ccccc23)c(=O)n(C)c1=O,1.7,4.8,5.5,27.3,81.2*,24.1,9.8,6.0
CCOc1ccc(OCC)c(NC(=O)CSCCc2ccccn2)c1,-4.1,0.8,-4.9,-12.9,0.7,-3.4,/,/
COc1ccc(-c2noc(CCC(=O)N3CCC(c4cc(C)ccc4C)CC3)n2)cc1,5.4,9.3,0.8,-6.6,49.9,-4.0,0.0,0.4
Cc1ccc(N=Cc2c(O)[nH]c3ccccc23)c([N+](=O)[O-])c1,0.6,10.2,-19.4,-4.5,59.0*,-2.4,2.5,2.1
O=C(COC(=O)c1cncc(Br)c1)NC12CC3CC(CC(C3)C1)C2,-1.7,-1.2,2.2,/,1.6,/,/,/
O=C(O)c1cc2ccccc2c2c1C(=O)c1ccccc1-2,1.6,-0.8,-17.2,/,-4.7,/,/,/
COc1ccc([C@H]2[C@H](C(=O)C(C)(C)C)N3N=Cc4ccccc4C3[C@]23N=C(c2ccccc2)OC3=O)cc1 (stereo partly drawn),-0.5,1.0,3.3,-9.7,-3.3,-0.8,/,/
Cc1cc(C)cc(NC(=O)Cn2nnc(C(=O)NCCc3ccccc3)c2N)c1,-0.1,41.0,6.4,-1.4,67.2*,3.0,1.4,-1.2
Cc1[nH]c2ccc(F)cc2c1CCN(Cc1cccnc1)C(=S)Nc1cccc(F)c1,-0.9,2.7,-1.5,-1.4,-4.2,3.3,/,/
COCCNC(=S)Nc1ccc(N2CCOCC2)c(S(=O)(=O)Nc2ccc(Cl)cc2)c1,5.6,3.7,8.3,/,1.3,/,/,/
Oc1ccc(Br)cc1/C=N/n1c(-c2ccccc2)n[nH]c1=S,-0.8,-1.7,5.9,2.3,82.2*,0.0,5.2,2.6
Cc1cc(C)cc(Nc2nc(-c3ccc(S(=O)(=O)N4CCCC4)cc3)cs2)c1,-1.9,4.2,0.0,-4.4,96.5*,3.6,3.9,6.0
O=C(c1ccc(Br)cc1)N1CCN(Cc2ccccc2)CC1,1.6,-2.1,1.4,-2.2,-1.0,-3.2,/,/
CCc1ccccc1NC(=O)CSc1ccsc1[N+](=O)[O-],3.2,6.7,-14.7,48.2,53.0*,-9.0,4.9,1.9
Cc1ccccc1OCC(=O)NCCCNC(=O)c1ccncc1,-0.7,-0.3,-1.6,-0.6,77.5*,-0.2,1.5,3.8
O=C(Nc1ccccc1)C1CCCN1C(=O)Nc1ccccc1[N+](=O)[O-] (stereo not drawn),0.5,-0.4,-13.0,-4.0,0.9,-15.5,/,/
S=c1[nH]nc(-c2cc(-c3ccccc3)n[nH]2)n1/N=C/c1ccc(Cl)c(Cl)c1,-1.0,21.1,98.2*,3.8,83.1*,7.5,8.8,0.4
O=C(NNC(=O)c1cc(O)c(O)c(O)c1)NC1CCCCC1,0.8,0.7,2.8,-1.9,4.5,-8.9,/,/
Cc1ccccc1NC(=O)c1cc(-c2ccco2)nc2ccccc12,14.2,11.6,1.0,84.1*,46.1,2.4,1.2,3.0
Cc1ccc(Cl)cc1Nc1nc(-c2sc(NC(=O)c3ccco3)nc2C)cs1,-0.6,1.4,1.2,-0.2,-31.8,3.3,/,/
